A short description of data set [1]: Drug degradation in human hepatocytes assessed as 5-hydroxy-indazole formation at 10 uM up to 120 mins by LC-MS/MS analysis. Type of data set: ADME, cell-based, Hepatocyte. The conditions noted are these: 2 h.
Data set [2] in a line: Drug degradation in rat hepatocytes assessed as 5-hydroxy-indazole formation at 10 uM up to 120 mins by LC-MS/MS analysis. Format: ADME, cell-based, Hepatocyte. The conditions noted are these: 2 h.
The nature of data set [3]: Drug degradation in dog hepatocytes assessed as 5-hydroxy-indazole formation at 10 uM up to 120 mins by LC-MS/MS analysis. Format: ADME, cell-based, Canis lupus familiaris, Hepatocyte. The conditions noted are these: 2 h.
A short description of data set [4]: Drug degradation in rat hepatocytes at 10 uM up to 120 mins by LC-MS/MS analysis. Format: ADME, cell-based, Hepatocyte. The conditions noted are these: 2 h.
Data set [5] can be described thus: Drug degradation in human hepatocytes at 10 uM up to 120 mins by LC-MS/MS analysis. Type of data set: ADME, cell-based, Hepatocyte. The conditions noted are these: 2 h.
Data set [6] can be described thus: Drug degradation in dog hepatocytes at 10 uM up to 120 mins by LC-MS/MS analysis. Format: ADME, cell-based, Canis lupus familiaris, Hepatocyte. The conditions noted are these: 2 h.
Data set [7] can be described thus: Clearance in Wistar Han rat at 1 umol/kg, iv administered as bolus dose by LC-MS/MS analysis. Type of data set: ADME, organism-based. The conditions noted are these: in vivo.
Data set [8] is described as follows: Intrinsic clearance in human hepatocytes assessed per million cells. Type of data set: ADME, cell-based, Hepatocyte. The conditions noted are these: read-out: CLH.
Data set [9] can be described thus: Mean residence time in Wistar Han rat lung at 0.1 umol/kg, administered via intratracheal instillation by LC-MS/MS analysis. Format: ADME, tissue-based. The conditions noted are these: inhaled or intranasal.
Data set [10] in a line: Oral bioavailability in Wistar Han rat administered via gavage by LC-MS/MS analysis. Format: ADME, organism-based. The conditions noted are these: in vivo.
Data set [11] in a line: AUC (0 to infinity) in Wistar Han rat lung at 0.1 umol/kg, administered via intratracheal instillation by LC-MS/MS analysis. The arrangement: dose 0.1 umol/kg, time infinity. The conditions noted are these: inhaled or intranasal. Format: ADME, tissue-based.
The subject of data set [12] is Lung. Kind of data set: Drug uptake in Wistar Han rat lung at 0.1 umol/kg, administered via intratracheal instillation after 4 hrs by LC-MS/MS analysis. Format: ADME, tissue-based. The conditions noted are these: in vivo, inhaled_or_intranasal.
The nature of data set [13]: Terminal half life in Wistar Han rat 1 umol/kg, iv administered as bolus dose by LC-MS/MS analysis. Format: ADME, organism-based. The conditions noted are these: in vivo, read-out: beta t1/2 (converted).
The nature of data set [14]: Apparent terminal half life in Wistar Han rat lung at 0.1 umol/kg, administered via intratracheal instillation by LC-MS/MS analysis. Format: ADME, tissue-based. The conditions noted are these: inhaled or intranasal, read-out: betat1/2(app) (converted).
Data set [15] can be described thus: Volume of distribution at steady state in Wistar Han rat at 1 umol/kg, iv administered as bolus dose by LC-MS/MS analysis. Format: ADME, organism-based. The conditions noted are these: in vivo, read-out: Vdss.
The nature of data set [16]: Intrinsic clearance in Wistar Han rat hepatocytes assessed per 10^6 cells. The conditions noted are these: read-out: CLH. Format: ADME, cell-based, Hepatocyte.
Data set [17] has as its system Lung. The data set is described as follows: Drug uptake in Wistar Han rat lung at 0.1 umol/kg, administered via intratracheal instillation after 24 hrs by LC-MS/MS analysis. Format: ADME, tissue-based. The conditions noted are these: in vivo, inhaled_or_intranasal.
A short description of data set [18]: Cmax in Wistar Han rat plasma at 0.1 umol/kg, administered via intratracheal instillation by LC-MS/MS analysis. Format: ADME. The conditions noted are these: inhaled or intranasal. Further details: dose 0.1 umol/kg.
Data set [19] can be described thus: Lipophilicity, log D of the compound by chromatography. Format: physicochemical.
The nature of data set [20]: AUC (0 to infinity) in Wistar Han rat lung at 0.1 umol/kg, administered as dry powder inhalation by LC-MS/MS analysis. Format: ADME. The arrangement: dose 0.1 umol/kg, route respiratory (INHALATION), time infinity. The conditions noted are these: inhaled or intranasal.
The test system of data set [21] is Lung. Kind of data set: Drug uptake in Wistar Han rat lung at 0.1 umol/kg, administered as dry powder inhalation after 24 hrs by LC-MS/MS analysis. Format: ADME, tissue-based. The conditions noted are these: in vivo, inhaled_or_intranasal.
The subject of data set [22] is Rattus norvegicus. Kind of data set: Toxicity in inhaled CRL:CD Sprague Dawley rat model of sephadex induced lung edema assessed as induction of thymic involution administered once per day for 4 days. The conditions noted are these: in vivo, inhaled_or_intranasal, 96 h. In short, it runs like this: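 Thymic involution scored in the same Sephadex-challenged rats dosed by inhalation, as a sensitive marker of systemic GR agonism.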

Data set [23] can be described thus: Mean residence time in Wistar Han rat lung at 0.1 umol/kg, administered as dry powder inhalation by LC-MS/MS analysis. Format: ADME, tissue-based. The conditions noted are these: inhaled or intranasal.
A short description of data set [24]: Thermodynamic solubility of the compound in human intestinal fluid. Type of data set: physicochemical. The conditions noted are these: read-out: Therm_solubility.
For data set [25], the system named is Lung. The data set is described as follows: Drug uptake in Wistar Han rat lung at 0.1 umol/kg, administered as dry powder inhalation after 4 hrs by LC-MS/MS analysis. Type of data set: ADME. The conditions noted are these: in vivo, inhaled_or_intranasal.
Data set [26] in a line: Cmax in Wistar Han rat plasma at 0.1 umol/kg, administered as dry powder inhalation by LC-MS/MS analysis. The conditions noted are these: inhaled or intranasal. Type of data set: ADME. Further details: dose 0.1 umol/kg, route respiratory (INHALATION).
The nature of data set [27]: Apparent terminal half life in Wistar Han rat lung at 0.1 umol/kg, administered as dry powder inhalation by LC-MS/MS analysis. The conditions noted are these: inhaled or intranasal, read-out: betat1/2(app) (converted). Type of data set: ADME.

Molecules are shown by their SMILES. ≈ marks a conversion by molar mass, not a printed value.

In the case of `O=[14C](N[C@@H]1CCOC1)c1cccc(-n2ncc3cc(OS(=O)(=O)O)ccc32)c1`, the Drug metabolism entry in data set [1], in data set [2] and in data set [3] was “Metabolite_Detected” in each case.

Turning to `C[C@H](NC(=O)C(C)(F)F)[C@H](Oc1ccc2c(cnn2-c2cccc([14C](=O)N[C@@H]3CCOC3)c2)c1)c1ccc2c(c1)OCCO2`, the Drug metabolism result in [1], in [2] and in data set [3] was “Metabolite_Detected” each time. The Drug degradation entry in data set [4], in [5] and in [6] was “Metabolite_Detected” each time.

`C[C@H](NC(=O)C(C)(F)F)[C@H](Oc1ccc2c(cnn2-c2ccc(F)cc2)c1)c1ccc2c(c1)OCCO2`: the clearance (as a rule, a measure of how efficiently the substance is removed, as volume per time) in data set [7] is 42 mL/min/kg. The hepatocyte CLint is 28 µL/min/1e6 cells in data set [8] and 22 µL/min/1e6 cells in data set [16]. Further, the MRT – broadly, a mean duration of stay, worked out from the concentration-time curve – in [9] was determined as 8.8 h. The bioavailability (as a rule, dose-corrected exposure relative to a reference, in per cent) in data set [10] was 11%. In data set [11], the total exposure AUC(0-inf) (usually total exposure, with the tail of the curve extrapolated) was 12 µM·h. Moreover, the Drug uptake turned out to be 4.5 %ID in [12] and 0.8 %ID in data set [17]. Moreover, the half-life is 444 min in data set [13] and 534 min in [14]. The Vd in [15] was determined as 10 L/kg. The Cmax – broadly, the peak of the concentration-time curve – in data set [18] turned out to be 30 nM. Also, the chromatographic logD (in general, a lipophilicity value derived from retention on a column) in data set [19] is 5.5.

Take `COc1cccc([C@@H](Oc2ccc3c(cnn3-c3ccc(F)cc3)c2)[C@H](C)NC(=O)C(F)(F)F)c1` [AZD-5423]: in [20], the area under the curve AUC(0-inf) came out at 18 µM·h. The clearance in data set [7] stood at 38 mL/min/kg. For the same compound, the hepatocyte CLint in [8] was found to be 16 µL/min/1e6 cells; in [16] it was 13 µL/min/1e6 cells. For the same compound, the Drug uptake in data set [21] was 0 to 0.4 %ID; in data set [12], 1 %ID; in data set [25], 0.7 %ID. The ED25 in data set [22] came to 4.6 µg/kg. The compound further registered a bioavailability in data set [10] of 37%. The same compound displayed a mean residence time (MRT) in data set [23] of 1.5 h. In data set [24], the solubility thermodynamic stood at 12 µM (≈ 5.85 µg/mL). Further, the half-life in [13] was 282 min; in data set [27] it was 450 min. The Vd in data set [15] came out at 23 L/kg. Also, the Cmax in data set [26] worked out at 122 nM. Also, in data set [19], the chromatographic logD was found to be 6.

The values above are taken from ChEMBL document CHEMBL4028861, “Selective Nonsteroidal Glucocorticoid Receptor Modulators for the Inhaled Treatment of Pulmonary Diseases” (J Med Chem, 2017).
